ChEMBL document CHEMBL1944539, “Design, synthesis, and biological evaluation of potent quinoline and pyrroloquinoline ammosamide analogues as inhibitors of quinone reductase 2” (J Med Chem, 2012)
The source made the active and inactive calls. The rule behind the calls is not given here.

What was measured:
[1] = biological target: T1, Ribosyldihydronicotinamide dehydrogenase [quinone] (Homo sapiens) (UniProt P16083); assay: (§1) Inhibition of human quinone reductase 2 using NMeH as substrate by MTT assay
T1 sequence (whole entry): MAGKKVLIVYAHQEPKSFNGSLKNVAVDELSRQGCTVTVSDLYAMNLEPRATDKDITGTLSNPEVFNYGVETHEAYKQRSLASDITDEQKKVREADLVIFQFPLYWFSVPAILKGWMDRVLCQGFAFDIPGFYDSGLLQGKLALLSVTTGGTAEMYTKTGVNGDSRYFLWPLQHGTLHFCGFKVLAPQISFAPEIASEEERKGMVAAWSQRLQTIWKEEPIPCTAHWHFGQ
In short: (§2)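 Human QR2 (12 nM) with 25 μM NMeH and 200 μM MTT in 100 mM NaCl, 50 mM Tris pH 7.5, 0.1% Triton X-100, 23 °C; reactions started by enzyme. Formazan formation read at 612 nm; initial rates from ε 11,300 M-1cm-1. Inhibitor at varying concentrations, triplicate; IC50 from % inhibition versus zero-inhibitor control.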

[2] = biological target: T2, Ribosyldihydronicotinamide dehydrogenase [quinone] (Homo sapiens, UniProt P16083); assay: as §1; in short: as §2
T2 sequence (P16083 whole entry): T1 sequence (whole entry)

[3] = biological target: T1, Ribosyldihydronicotinamide dehydrogenase [quinone] (Homo sapiens); assay: Inhibition of human quinone reductase 2 using NMeH as substrate by MTT assay relative to control
HOP-62 = assay: Cytotoxicity against human HOP62 cells assessed as cell growth at 10 uM; assay type: cell-based; conditions: hop-62, 10 µM
In short: (§3)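 Cells exposed to compound at a single concentration; read-out is growth percent relative to untreated control cultures.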

HCT-116 = assay: Cytotoxicity against human HCT116 cells assessed as cell growth at 10 uM; assay type: cell-based; conditions: hct-116, 10 µM; in short: as §3
SF-539 = assay: Cytotoxicity against human SF539 cells assessed as cell growth at 10 uM; assay type: cell-based; conditions: sf-539, 10 µM; in short: as §3
UACC-62 = assay: Cytotoxicity against human UACC62 cells assessed as cell growth at 10 uM; assay type: cell-based; conditions: uacc-62, 10 µM; in short: as §3
OVCAR-3 = assay: Cytotoxicity against human OVCAR3 cells assessed as cell growth at 10 uM; assay type: cell-based; conditions: ovcar-3, 10 µM; in short: as §3
SN12C = assay: Cytotoxicity against human SN12C cells assessed as cell growth at 10 uM; assay type: cell-based; in short: as §3
DU-145 = assay: Cytotoxicity against human DU145 cells assessed as cell growth at 10 uM; assay type: cell-based; conditions: du-145, 10 µM; in short: as §3
MCF7 = assay: Cytotoxicity against human MCF7 cells assessed as cell growth at 10 uM; assay type: cell-based; conditions: mcf7, 10 µM; in short: as §3
[4] = biological target: T1, Ribosyldihydronicotinamide dehydrogenase [quinone] (Homo sapiens); assay: Ratio of IC50 for ammosamide B to compound IC50 for human quinone reductase 2 using NMeH as substrate by MTT assay

Row | Compound | inhibition [1] | IC50 [2] | Imax [3] | Activity (HOP-62) | Activity (HCT-116) | Activity (SF-539) | Activity (UACC-62) | Activity (OVCAR-3) | Activity (SN12C) | Activity (DU-145) | Activity (MCF7) | Ratio IC50 [4]
1 | COC(=O)C1CC(O)(C(=O)OC)c2c(N)c(Cl)cc(Cl)c2N1 (centres undefined) | inactive | – | – | – | – | – | – | – | – | – | – | –
2 | COC(=O)c1cc(C(=O)OC)c2c(Cl)cc(N(C)C)cc2n1 | – | 4 µM | 92.2% | 114.23% | 104.18% | 100.61% | 109.82% | 115.27% | 113.39% | 138.91% | 78.61% | –
3 | CN1C(=O)c2cc(C(N)=O)nc3c(Cl)cc(Cl)c1c23 | – | 5.8 µM | 46.3% | 105.32% | 107% | 104.34% | 90.84% | 108.21% | 101.49% | 97.82% | 96.11% | –
4 | COC(=O)c1cc(C(N)=O)nc2cc(N)c(N)c(Cl)c12 | – | 0.15 µM | 89.7% | – | – | – | – | – | – | – | – | –
5 | COC(=O)c1cc(C(N)=O)nc2cc(N(C)C)cc(Cl)c12 | – | 1.6 µM | 80.5% | – | – | – | – | – | – | – | – | –
6 | COC(=O)c1cc(C(N)=O)nc2cc(N)cc(Cl)c12 | – | 1.1 µM | 75.5% | 109.87% | 98.84% | 104.82% | 102.96% | 110.07% | 102.63% | 105.75% | 97.23% | –
7 | NC(=O)c1cc(C(N)=O)c2cc(I)c(N)cc2n1 | – | 1.5 µM | 64% | – | – | – | – | – | – | – | – | –
8 | COC(=O)c1cc(C(=O)OC)c2c(Cl)cc(NC(C)=O)cc2n1 | – | > 100 µM | – | 112.21% | 103.44% | 109.23% | 112.51% | 124.69% | 109.64% | 112.18% | 100.11% | –
9 | COC(=O)c1cc(C(=O)OC)c2c(N)c(Cl)cc(Cl)c2n1 | – | 22.1 µM | 36.6% | – | – | – | – | – | – | – | – | –
10 | COC(=O)C1CC2(O)C(=O)Nc3c(Cl)cc(Cl)c(c32)N1 (centres undefined) | inactive | – | – | – | – | – | – | – | – | – | – | –
11 | CN1C(=O)c2cc(C(=O)NCc3ccccc3)nc3c(Cl)cc(Cl)c1c23 | – | 7.8 µM | 44.8% | 113.2% | 103.06% | 97.49% | 101.93% | 103.52% | 107.48% | 104.81% | 95.79% | –
12 | COC(=O)c1cc(C(=O)OC)c2c(Cl)c(N)c(N)cc2n1 | – | 0.24 µM | 85.7% | – | – | – | – | – | – | – | – | –
13 | CNc1c(Cl)c(N)c2c3c(cc(C(N)=O)nc13)C(=O)N2C | – | 0.0041 µM | 102% | – | – | – | – | – | – | – | – | > 10
14 | COC(=O)c1cc2c3c(n1)C(=O)C(=O)C(Cl)=C3N(C)C2=O | – | – | – | 110.6% | 104.56% | 106.99% | 96.96% | 123.43% | 102.66% | 112.19% | 94.99% | –
15 | CN(C)C(=O)c1cc2c3c(c(Cl)cc(Cl)c3n1)N(C)C2=O | – | 25.2 µM | 31.5% | 118.26% | 102.47% | 101.43% | 110.63% | 126.09% | 106.07% | 127.34% | 122.71% | –
16 | COC(=O)c1cc(C(N)=O)nc2cc(NC(C)=O)cc(Cl)c12 | – | 9 µM | 96% | 103.41% | 104.18% | 107.48% | 108.54% | 120.2% | 109% | 124.6% | 89.58% | –
17 | COC(=O)c1cc(C(=O)OC)c2c(Cl)cc(N)cc2n1 | – | 3.3 µM | 87.9% | 108.99% | 108.2% | 117.31% | 101.7% | 106.32% | 102.78% | 108.11% | 105.75% | –
18 | COC(=O)c1cc(C(N)=O)nc2cc(N)c(I)cc12 | – | 1.5 µM | 83.9% | – | – | – | – | – | – | – | – | –
19 | COC(=O)c1cc(C(=O)OC)c2c(Cl)cc(N)c(Cl)c2n1 | – | 5.6 µM | 91.1% | 104.53% | 100.36% | 99.06% | 97.93% | 109.55% | 99.49% | 108.85% | 100.27% | –
20 | CN1C(=O)c2cc(C(N)=O)nc3c(N)c(Cl)c(N)c1c23 [AMMOSAMIDE B] | – | 0.061 µM | 90.3% | 96.95% | 101.05% | 88.22% | 100.09% | 115.24% | 98.89% | 114.59% | 98.04% | –
